Laboratory results as given in ChEMBL document CHEMBL1137618, “Synthesis and structure-activity relationship studies of 3,6-diazabicyclo[3.2.0]heptanes as novel alpha4beta2 nicotinic acetylcholine receptor selective agonists” (J Med Chem, 2007).

Tests used:
[1] = Displacement of [3H]cytisine from neuronal nicotinic acetylcholine receptor in rat brain membrane; assay type: cell membranes
[2] = molecular target: T1, Neuronal acetylcholine receptor; alpha3/beta4 (Homo sapiens, UniProt P30926+P32297); test: Agonist activity at recombinant human alpha3beta4 nAChR expressed in HEK293 cells assessed as induction of calcium influx by FLIPR assay relative to nicotine; assay type: functional, cell-based
T1 sequence (P30926 whole entry): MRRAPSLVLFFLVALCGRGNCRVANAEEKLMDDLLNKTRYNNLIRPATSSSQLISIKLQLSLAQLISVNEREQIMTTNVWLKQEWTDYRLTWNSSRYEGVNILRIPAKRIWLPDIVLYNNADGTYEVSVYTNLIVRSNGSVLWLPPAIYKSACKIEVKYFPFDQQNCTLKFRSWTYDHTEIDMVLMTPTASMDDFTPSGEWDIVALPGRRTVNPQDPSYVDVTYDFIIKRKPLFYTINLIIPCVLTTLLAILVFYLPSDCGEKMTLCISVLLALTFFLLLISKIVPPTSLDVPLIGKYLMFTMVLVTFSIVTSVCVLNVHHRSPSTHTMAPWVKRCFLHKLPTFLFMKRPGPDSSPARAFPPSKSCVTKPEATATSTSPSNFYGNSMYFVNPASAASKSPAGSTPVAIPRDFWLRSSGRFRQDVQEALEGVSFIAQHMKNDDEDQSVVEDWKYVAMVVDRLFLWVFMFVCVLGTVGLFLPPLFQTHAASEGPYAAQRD
T1 sequence (P32297 whole entry): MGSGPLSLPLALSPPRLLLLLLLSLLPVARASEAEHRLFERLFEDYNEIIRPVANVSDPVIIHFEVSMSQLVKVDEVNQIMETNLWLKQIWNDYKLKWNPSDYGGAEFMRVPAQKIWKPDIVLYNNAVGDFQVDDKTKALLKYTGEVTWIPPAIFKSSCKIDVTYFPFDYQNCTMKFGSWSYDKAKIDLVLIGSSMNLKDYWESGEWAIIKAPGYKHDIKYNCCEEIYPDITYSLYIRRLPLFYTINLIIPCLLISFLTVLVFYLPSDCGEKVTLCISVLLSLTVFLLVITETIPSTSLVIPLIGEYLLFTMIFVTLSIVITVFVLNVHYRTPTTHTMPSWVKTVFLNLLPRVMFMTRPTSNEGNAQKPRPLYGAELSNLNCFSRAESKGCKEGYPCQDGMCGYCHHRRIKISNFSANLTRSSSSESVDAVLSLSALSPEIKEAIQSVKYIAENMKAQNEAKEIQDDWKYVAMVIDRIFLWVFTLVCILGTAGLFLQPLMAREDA
In short: (§1)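 HEK-293 lines stably expressing human α4β2 or α3β4 nAChR, grown 24-48 h at 37 °C on poly-D-lysine in DMEM/10% FBS. Loaded with 2-4 µM Fluo-4 AM for ~0.75-1 h at room temperature in the dark, in NMDG Ringer pH 7.4. Serial log dilutions added, then peak calcium fluorescence read on FLIPR after buffer-blank subtraction.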

[3] = molecular target: T1, Neuronal acetylcholine receptor; alpha3/beta4; test: Agonist activity at recombinant human alpha-3-beta-4 nAChR expressed in HEK293 cells assessed as induction of calcium influx by FLIPR assay; assay type: functional, cell-based
[4] = molecular target: T2, Neuronal acetylcholine receptor; alpha4/beta2 (Homo sapiens, UniProt P17787+P43681); test: Agonist activity at recombinant human alpha-4-beta-2 nAChR expressed in HEK293 cells assessed as induction of calcium influx by FLIPR assay relative to nicotine; assay type: functional, cell-based; in short: as §1
T2 sequence (P17787 whole entry): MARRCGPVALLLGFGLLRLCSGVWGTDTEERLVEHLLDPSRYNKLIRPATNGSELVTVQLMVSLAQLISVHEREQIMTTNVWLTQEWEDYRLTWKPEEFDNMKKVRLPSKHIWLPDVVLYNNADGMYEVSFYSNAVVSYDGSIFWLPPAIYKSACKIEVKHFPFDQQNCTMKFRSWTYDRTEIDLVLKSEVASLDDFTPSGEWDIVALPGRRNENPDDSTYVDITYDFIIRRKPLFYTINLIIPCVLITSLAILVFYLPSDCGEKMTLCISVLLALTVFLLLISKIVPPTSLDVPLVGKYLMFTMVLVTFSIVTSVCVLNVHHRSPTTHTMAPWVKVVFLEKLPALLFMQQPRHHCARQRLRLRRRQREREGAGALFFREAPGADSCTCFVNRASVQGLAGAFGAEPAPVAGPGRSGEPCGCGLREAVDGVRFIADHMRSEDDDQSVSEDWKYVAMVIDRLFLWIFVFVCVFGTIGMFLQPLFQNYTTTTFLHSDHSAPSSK
T2 sequence (P43681 whole entry): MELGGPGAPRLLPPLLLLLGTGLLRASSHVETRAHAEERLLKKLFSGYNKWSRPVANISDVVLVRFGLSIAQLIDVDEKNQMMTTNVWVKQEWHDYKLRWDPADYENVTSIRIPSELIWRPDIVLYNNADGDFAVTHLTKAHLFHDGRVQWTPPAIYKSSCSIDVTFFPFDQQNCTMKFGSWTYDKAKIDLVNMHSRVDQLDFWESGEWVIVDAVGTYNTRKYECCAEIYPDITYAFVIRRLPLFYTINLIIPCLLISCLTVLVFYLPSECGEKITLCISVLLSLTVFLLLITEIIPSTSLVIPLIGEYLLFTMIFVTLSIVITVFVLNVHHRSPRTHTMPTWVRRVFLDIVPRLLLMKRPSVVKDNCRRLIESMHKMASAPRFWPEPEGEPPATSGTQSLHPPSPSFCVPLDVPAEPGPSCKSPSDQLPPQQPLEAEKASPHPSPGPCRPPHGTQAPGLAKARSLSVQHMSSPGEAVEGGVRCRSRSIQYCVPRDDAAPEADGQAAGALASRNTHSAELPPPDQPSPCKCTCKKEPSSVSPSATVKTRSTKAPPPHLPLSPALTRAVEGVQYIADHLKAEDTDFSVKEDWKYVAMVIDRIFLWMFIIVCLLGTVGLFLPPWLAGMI

[5] = molecular target: T2, Neuronal acetylcholine receptor; alpha4/beta2; test: Agonist activity at recombinant human alpha-4-beta-2 nAChR expressed in HEK293 cells assessed as induction of calcium influx by FLIPR assay; assay type: functional, cell-based

| Compound | Ki [1] [nM] | Log Ki [1] | Activity [2] [%] | EC50 ([3]; read-out: EC50) [nM] | Activity [4] [%] | EC50 ([5]; read-out: EC50) [nM] | EC50 ([5]; read-out: Log EC50 (converted)) [nM] | EC50 ([3]; read-out: Log EC50 (converted)) [nM] |
| --- | --- | --- | --- | --- | --- | --- | --- | --- |
| Cc1cc(N2C[C@@H]3CN[C@@H]3C2)cnc1C | 2.2 | -8.65 | 85 | 3300 | 76 | 1200 |  |  |
| Brc1cc(N2C[C@H]3CNC[C@H]32)cnc1Br | 0.5 | -9.35 | 94 | 1100 | 131 | 6900 | 676 |  |
| Cc1cc(N2C[C@H]3CN[C@H]3C2)cnc1Cl | 0.04 | -10.4 | 119 | 200 | 228 | 700 | 72.4 | 178 |
| Cc1cc(N2C[C@H]3CNC[C@H]32)cnc1C | 8 | -8.1 | 86 | 4200 | 85 | 2100 |  |  |
| Brc1cncc(N2C[C@H]3CN[C@H]3C2)c1 | 0.1 | -10.2 | 115 | 200 | 161 | 1100 |  | 240 |
| CN1CCC[C@H]1c1cccnc1 [NICOTINE] |  |  | 89 |  | 101 |  |  |  |
| Clc1cc(N2C[C@@H]3CN[C@@H]3C2)cnc1Cl [SOFINICLINE] | 0.3 | -9.53 | 92 | 1500 | 110 | 400 |  |  |
| COc1cncc(N2C[C@H]3CNC[C@H]32)c1 | 0.8 | -9.12 | 72 | 25800 | 90 | 3600 | 3390 |  |
| C#Cc1cncc(N2C[C@H]3CNC[C@H]32)c1 |  |  | 57 | 86900 | 77 | 13400 | 4900 | 77600 |
| COc1cncc(N2C[C@@H]3CNC[C@@H]32)c1 | 7.2 | -8.14 | 64 | 31200 | 43 | 24700 | 22900 |  |
| Clc1cc(N2C[C@H]3CNC[C@H]32)cnc1Cl | 0.3 | -9.55 | 92 | 1000 | 117 | 300 | 263 |  |
| COc1cncc(N2C[C@@H]3CN[C@@H]3C2)c1 | 3 | -8.52 | 44 | 48100 | 55 | 15800 | 13200 | 46800 |
| Clc1cncc(N2C[C@@H]3CN[C@@H]3C2)c1 | 1.9 | -8.72 | 57 | 25300 | 66 | 11400 | 9330 |  |
| Cc1cc(N2C[C@@H]3CNC[C@@H]32)cnc1Cl | 0.2 | -9.7 | 89 | 2200 | 134 | 600 |  |  |
| Cc1ncc(N2C[C@H]3CNC[C@H]32)cc1C#N | 1.1 | -8.95 | 96 | 2100 | 128 | 3900 | 3800 |  |
| Cc1cc(N2C[C@@H]3CN[C@@H]3C2)cnc1Cl | 0.08 | -10.1 | 100 | 700 | 134 | 300 |  |  |

| Compound | Ki [1] [nM] | Log Ki [1] | Activity [2] [%] | EC50 ([3]; read-out: EC50) [nM] | Activity [4] [%] | EC50 ([5]; read-out: EC50) [nM] | EC50 ([5]; read-out: Log EC50 (converted)) [nM] | EC50 ([3]; read-out: Log EC50 (converted)) [nM] |
| --- | --- | --- | --- | --- | --- | --- | --- | --- |
| Cc1ncc(N2C[C@@H]3CN[C@@H]3C2)cc1C#N | 0.6 | -9.2 | 94 | 900 | 119 | 800 | 724 |  |
| c1cncc(N2C[C@@H]3CN[C@@H]3C2)c1 | 1.2 | -8.92 | 90 | 6100 | 122 | 1600 |  |  |
| Clc1cncc(N2C[C@H]3CNC[C@H]32)c1 | 3 | -8.53 | 81 | 23000 | 88 | 8100 | 7240 |  |
| Clc1ccc(N2C[C@H]3CN[C@H]3C2)cn1 | 0.2 | -9.77 | 105 | 400 | 126 | 30 | 24.5 | 34.7 |
| NC(=O)c1cc(N2C[C@H]3CNC[C@H]32)cnc1Br | 6.5 | -8.19 | 88 | 21200 | 155 | 1100 |  | 20900 |
| C#Cc1cncc(N2C[C@@H]3CNC[C@@H]32)c1 | 0.6 | -9.21 | 33 | 33200 | 45 | 20400 | 13500 | 13200 |
| Brc1cc(N2C[C@@H]3CN[C@@H]3C2)cnc1Br | 0.3 | -9.52 | 90 | 1300 | 122 | 1200 |  |  |
| c1coc(-c2cncc(N3C[C@H]4CNC[C@H]43)c2)n1 |  |  | < 10 |  | < 10 |  |  |  |
| N#Cc1cncc(N2C[C@H]3CNC[C@H]32)c1 | 3.2 | -8.5 | 16 |  | 65 | 5900 | 5130 |  |
| N#Cc1cc(N2C[C@H]3CNC[C@H]32)c[n+]([O-])c1 | 18.6 | -7.74 | < 10 |  | 69 | 7500 | 4570 |  |
| Clc1cc(N2C[C@@H]3CN[C@@H]3C2)cnc1Br | 0.2 | -9.62 | 92 | 600 | 108 | 400 |  |  |
| COc1cc(N2C[C@H]3CN[C@H]3C2)cnc1Br | 0.07 | -10.15 | 113 | 100 | 159 | 200 | 148 |  |
| Clc1ccc(C2CC3CCC2N3)cn1 (stereo not drawn) [EPIBATIDINE] |  |  | 103 |  | 133 |  |  |  |
| N=C(NO)c1cncc(N2C[C@H]3CNC[C@H]32)c1 | 29.1 | -7.54 | < 10 |  | 76 | 7200 | 6760 |  |
| Brc1cncc(N2C[C@H]3CNC[C@H]32)c1 | 3.1 | -8.51 | < 10 |  | 31 | 4400 | 4070 |  |
